In ChEMBL document CHEMBL2010768, “Optimization of Potent Inhibitors of P. falciparum Dihydroorotate Dehydrogenase for the Treatment of Malaria” (ACS Med Chem Lett, 2011):
Active and inactive are the calls of the source. The calls are words filed in the database; no cut-off is given here.

Legend:
[1] = target: T1, Dihydroorotate dehydrogenase (Plasmodium falciparum, UniProt Q54A96); experiment: Inhibition of Plasmodium falciparum DHODH after 20 mins by 2,6-dichloroindophenol-reduction based assay
T1 sequence (Q54A96 whole entry): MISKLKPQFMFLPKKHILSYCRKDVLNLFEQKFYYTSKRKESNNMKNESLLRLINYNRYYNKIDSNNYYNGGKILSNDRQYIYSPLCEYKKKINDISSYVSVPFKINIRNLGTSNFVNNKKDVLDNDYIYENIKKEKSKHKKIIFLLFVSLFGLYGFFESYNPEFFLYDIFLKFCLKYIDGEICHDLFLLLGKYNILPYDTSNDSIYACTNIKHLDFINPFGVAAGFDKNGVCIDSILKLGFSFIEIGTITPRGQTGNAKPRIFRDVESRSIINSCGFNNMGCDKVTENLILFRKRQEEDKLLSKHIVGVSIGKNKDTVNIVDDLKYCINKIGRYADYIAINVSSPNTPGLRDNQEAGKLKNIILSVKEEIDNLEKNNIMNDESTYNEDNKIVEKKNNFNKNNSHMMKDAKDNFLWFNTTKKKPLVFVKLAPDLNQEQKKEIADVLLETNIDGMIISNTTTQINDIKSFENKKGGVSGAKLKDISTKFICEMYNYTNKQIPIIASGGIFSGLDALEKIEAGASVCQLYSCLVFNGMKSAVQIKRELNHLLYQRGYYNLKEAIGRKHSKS

[2] = target: Dihydroorotate dehydrogenase (quinone), mitochondrial (Homo sapiens, UniProt Q02127); experiment: Inhibition of human DHODH after 20 mins by 2,6-dichloroindophenol-reduction based assay
Chain of Dihydroorotate dehydrogenase (quinone), mitochondrial (Q02127 whole entry): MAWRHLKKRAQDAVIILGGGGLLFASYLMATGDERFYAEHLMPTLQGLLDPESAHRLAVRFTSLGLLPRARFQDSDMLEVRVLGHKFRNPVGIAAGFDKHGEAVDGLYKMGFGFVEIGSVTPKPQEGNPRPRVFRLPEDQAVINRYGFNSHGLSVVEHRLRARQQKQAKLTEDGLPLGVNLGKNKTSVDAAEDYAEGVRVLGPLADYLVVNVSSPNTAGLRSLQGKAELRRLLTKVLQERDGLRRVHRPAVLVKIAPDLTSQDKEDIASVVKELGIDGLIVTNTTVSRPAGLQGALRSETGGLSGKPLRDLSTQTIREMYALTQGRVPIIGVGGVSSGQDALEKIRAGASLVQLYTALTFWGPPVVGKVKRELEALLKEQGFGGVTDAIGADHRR

[3] = tested on: Plasmodium falciparum; experiment: Antiplasmodial activity against Plasmodium falciparum 3D7 infected in […] after 72 hrs by SYBR green assay; assay type: functional, organism-based; conditions: 3D7, 72 h
[4] = tested on: Plasmodium falciparum; experiment: Antiplasmodial activity against Plasmodium falciparum Dd2 infected in […] after 72 hrs by SYBR green assay; assay type: functional, organism-based; conditions: Dd2, 72 h
[5] = Cytotoxicity against human RPTEC after 4 days by alamar blue assay; assay type: cell-based; conditions: RPTEC cells, read-out: LC50
[6] = tested on: Plasmodium berghei; experiment: Inhibition of Plasmodium berghei DHODH after 20 mins by 2,6-dichloroindophenol-reduction based assay
[7] = tested on: Plasmodium vivax; experiment: Inhibition of Plasmodium vivax DHODH after 20 mins by 2,6-dichloroindophenol-reduction based assay
[8] = Clearance in human liver microsomes by LC-MS/MS analysis; assay type: ADME, Microsome
In short: (§1)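 Liver microsome incubation. Predicted clearance is derived from a well-stirred model corrected for microsomal and protein binding.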

[9] = Clearance in mouse liver microsomes by LC-MS/MS analysis; assay type: ADME, Microsome; in short: as §1
[10] = target: T2, Cytochrome P450 1A2 (Homo sapiens, UniProt P05177); experiment: Inhibition of human CYP1A2 using phenacetin as substrate after 10 mins by LC-MS/MS analysis; assay type: ADME; conditions: human, 10 min
T2 sequence (P05177 whole entry): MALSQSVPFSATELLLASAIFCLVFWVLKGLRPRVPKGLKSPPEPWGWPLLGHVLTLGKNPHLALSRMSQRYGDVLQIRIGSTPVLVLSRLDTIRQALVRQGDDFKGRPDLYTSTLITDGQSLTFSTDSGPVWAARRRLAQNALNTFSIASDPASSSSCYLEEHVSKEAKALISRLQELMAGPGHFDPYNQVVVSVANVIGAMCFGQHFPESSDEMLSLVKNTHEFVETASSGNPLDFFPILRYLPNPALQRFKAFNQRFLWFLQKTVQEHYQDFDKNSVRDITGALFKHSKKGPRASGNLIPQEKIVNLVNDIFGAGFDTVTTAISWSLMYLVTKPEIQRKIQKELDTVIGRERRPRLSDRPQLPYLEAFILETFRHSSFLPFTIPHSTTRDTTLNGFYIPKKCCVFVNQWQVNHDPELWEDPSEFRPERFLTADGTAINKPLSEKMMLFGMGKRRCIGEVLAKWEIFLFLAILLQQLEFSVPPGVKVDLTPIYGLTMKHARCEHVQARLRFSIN

[11] = target: Cytochrome P450 2C9 (Homo sapiens, UniProt P11712); experiment: Inhibition of human CYP2C9 using diclofenac as substrate after 10 mins by LC-MS/MS analysis; assay type: ADME; conditions: human, 10 min
Chain of Cytochrome P450 2C9 (P11712 whole entry): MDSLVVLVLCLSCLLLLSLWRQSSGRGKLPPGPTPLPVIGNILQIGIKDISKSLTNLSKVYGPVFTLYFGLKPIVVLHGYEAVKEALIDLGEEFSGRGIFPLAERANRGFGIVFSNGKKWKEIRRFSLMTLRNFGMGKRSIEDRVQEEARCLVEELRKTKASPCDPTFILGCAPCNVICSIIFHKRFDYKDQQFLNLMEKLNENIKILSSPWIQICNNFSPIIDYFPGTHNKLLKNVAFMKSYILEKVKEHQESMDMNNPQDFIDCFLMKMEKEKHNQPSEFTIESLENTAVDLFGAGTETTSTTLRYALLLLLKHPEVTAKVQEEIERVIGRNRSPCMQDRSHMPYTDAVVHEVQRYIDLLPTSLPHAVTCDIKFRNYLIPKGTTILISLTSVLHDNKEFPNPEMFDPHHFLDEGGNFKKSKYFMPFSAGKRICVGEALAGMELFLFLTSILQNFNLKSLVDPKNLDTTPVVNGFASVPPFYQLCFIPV

[12] = target: Cytochrome P450 2C19 (Homo sapiens, UniProt P33261); experiment: Inhibition of human CYP2C19 using S-mephenytoin as substrate after 45 mins by LC-MS/MS analysis; assay type: ADME; conditions: human, 0.75 h
Chain of Cytochrome P450 2C19 (P33261 whole entry): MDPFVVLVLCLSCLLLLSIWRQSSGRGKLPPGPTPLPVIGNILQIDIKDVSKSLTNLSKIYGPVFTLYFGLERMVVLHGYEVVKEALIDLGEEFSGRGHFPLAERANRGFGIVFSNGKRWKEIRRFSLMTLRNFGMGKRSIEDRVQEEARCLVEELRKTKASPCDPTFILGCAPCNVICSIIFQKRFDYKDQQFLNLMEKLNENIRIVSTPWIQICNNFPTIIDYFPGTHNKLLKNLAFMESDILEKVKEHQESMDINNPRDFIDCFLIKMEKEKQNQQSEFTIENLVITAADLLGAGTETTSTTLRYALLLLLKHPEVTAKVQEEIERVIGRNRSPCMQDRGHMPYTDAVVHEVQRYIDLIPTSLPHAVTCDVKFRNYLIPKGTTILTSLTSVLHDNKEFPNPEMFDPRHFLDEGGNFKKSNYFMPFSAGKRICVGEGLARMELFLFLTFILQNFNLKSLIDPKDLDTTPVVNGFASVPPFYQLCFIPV

[13] = target: Cytochrome P450 3A4 (Homo sapiens, UniProt P08684); experiment: Inhibition of human CYP3A4 using midazolam as substrate after 5 mins by LC-MS/MS analysis; assay type: ADME; conditions: human, 5 min
Chain of Cytochrome P450 3A4 (P08684 whole entry): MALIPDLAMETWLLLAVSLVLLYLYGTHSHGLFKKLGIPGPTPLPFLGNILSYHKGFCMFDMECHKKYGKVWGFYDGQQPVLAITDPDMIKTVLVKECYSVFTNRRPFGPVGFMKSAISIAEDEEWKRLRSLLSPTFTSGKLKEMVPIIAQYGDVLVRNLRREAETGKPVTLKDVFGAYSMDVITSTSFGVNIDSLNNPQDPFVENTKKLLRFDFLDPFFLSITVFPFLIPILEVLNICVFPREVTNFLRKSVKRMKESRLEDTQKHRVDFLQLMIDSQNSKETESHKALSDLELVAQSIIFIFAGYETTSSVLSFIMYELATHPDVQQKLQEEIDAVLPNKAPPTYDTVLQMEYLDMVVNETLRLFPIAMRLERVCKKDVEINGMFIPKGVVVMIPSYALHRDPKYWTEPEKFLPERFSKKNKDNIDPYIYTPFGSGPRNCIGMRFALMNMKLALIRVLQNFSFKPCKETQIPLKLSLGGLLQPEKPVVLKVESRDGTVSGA

[14] = target: Cytochrome P450 2D6 (Homo sapiens, UniProt P10635); experiment: Inhibition of human CYP2D6 using bufuralol as substrate after 10 mins by LC-MS/MS analysis; assay type: ADME
Chain of Cytochrome P450 2D6 (P10635 whole entry): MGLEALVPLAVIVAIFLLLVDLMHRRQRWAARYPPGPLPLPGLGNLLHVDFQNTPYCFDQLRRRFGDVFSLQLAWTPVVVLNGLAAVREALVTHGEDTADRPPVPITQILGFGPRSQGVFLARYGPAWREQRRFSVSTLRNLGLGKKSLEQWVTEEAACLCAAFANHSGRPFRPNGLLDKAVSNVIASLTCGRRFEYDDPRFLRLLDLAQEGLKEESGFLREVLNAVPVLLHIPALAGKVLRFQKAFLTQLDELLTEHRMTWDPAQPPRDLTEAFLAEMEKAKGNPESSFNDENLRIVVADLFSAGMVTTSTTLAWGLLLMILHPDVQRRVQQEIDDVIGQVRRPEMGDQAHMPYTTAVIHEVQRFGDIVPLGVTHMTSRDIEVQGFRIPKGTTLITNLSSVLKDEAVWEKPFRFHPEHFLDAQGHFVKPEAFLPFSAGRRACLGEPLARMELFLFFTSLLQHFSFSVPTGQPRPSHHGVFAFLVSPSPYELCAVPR

[15] = target: Voltage-gated inwardly rectifying potassium channel KCNH2 (Homo sapiens, UniProt Q12809); experiment: Inhibition of human ERG expressed in CHOK1 cells by whole cell voltage clamp assay; assay type: cell-based, CHO-K1
Chain of Voltage-gated inwardly rectifying potassium channel KCNH2 (Q12809 whole entry): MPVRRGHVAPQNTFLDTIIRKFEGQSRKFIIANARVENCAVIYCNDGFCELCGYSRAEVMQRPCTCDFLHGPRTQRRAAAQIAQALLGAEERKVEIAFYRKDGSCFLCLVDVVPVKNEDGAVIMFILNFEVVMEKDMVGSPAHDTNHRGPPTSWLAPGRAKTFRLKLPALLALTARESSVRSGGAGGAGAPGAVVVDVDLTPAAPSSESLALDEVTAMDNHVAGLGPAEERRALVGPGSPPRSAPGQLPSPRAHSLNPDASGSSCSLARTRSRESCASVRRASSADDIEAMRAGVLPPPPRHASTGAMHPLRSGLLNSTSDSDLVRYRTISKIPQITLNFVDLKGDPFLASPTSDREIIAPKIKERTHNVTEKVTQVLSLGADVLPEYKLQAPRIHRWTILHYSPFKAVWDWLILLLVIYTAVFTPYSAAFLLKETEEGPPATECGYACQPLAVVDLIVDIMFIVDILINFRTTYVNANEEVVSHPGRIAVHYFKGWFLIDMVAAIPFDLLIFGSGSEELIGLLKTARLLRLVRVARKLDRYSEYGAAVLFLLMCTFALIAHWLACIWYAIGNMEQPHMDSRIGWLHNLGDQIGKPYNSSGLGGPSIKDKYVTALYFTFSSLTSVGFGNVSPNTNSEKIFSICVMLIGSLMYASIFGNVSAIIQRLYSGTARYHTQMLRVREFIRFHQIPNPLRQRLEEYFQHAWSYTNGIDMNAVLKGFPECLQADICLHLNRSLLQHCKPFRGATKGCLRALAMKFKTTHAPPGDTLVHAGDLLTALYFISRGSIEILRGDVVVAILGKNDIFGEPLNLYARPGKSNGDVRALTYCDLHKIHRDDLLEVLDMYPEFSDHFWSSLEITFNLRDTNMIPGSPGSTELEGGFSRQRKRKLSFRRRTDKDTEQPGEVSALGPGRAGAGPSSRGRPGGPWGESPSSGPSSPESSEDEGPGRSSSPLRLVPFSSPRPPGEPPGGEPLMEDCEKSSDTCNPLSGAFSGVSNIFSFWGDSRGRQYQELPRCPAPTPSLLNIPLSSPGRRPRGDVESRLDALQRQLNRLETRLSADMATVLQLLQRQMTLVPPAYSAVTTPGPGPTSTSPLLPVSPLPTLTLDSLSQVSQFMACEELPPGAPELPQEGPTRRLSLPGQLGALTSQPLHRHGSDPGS

| inhibition [6] | inhibition [7] | CLhep predicted [8] [mL/min/kg] | CLhep predicted [9] [mL/min/kg] | inhibition (INH) [10] | inhibition (INH) [11] | inhibition (INH) [12] | inhibition (INH) [13] | inhibition (INH) ([14]; human, 10 min) | IC50 [14] [nM] | Structure (SMILES) | IC50 [1] [nM] | IC50 [2] [nM] | IC50 [3] [nM] | IC50 [4] [nM] | CC50 at 96 h [5] [nM] | inhibition (INH) ([15]; human, cho-k1) | IC50 [15] [nM] |
| --- | --- | --- | --- | --- | --- | --- | --- | --- | --- | --- | --- | --- | --- | --- | --- | --- | --- |
| – | – | – | – | – | – | – | – | – | – | CCCc1nc2ccccc2n1-c1ccc(C(=O)NC2CC2)s1 | 180 | 15100 | 390 | 630 | > 62000 | – | – |
| – | – | – | – | – | – | – | – | – | – | O=C(NC1CC1)c1ccc(-n2c(C(F)(F)F)nc3ccccc32)s1 | 570 | > 30000 | 830 | 1710 | > 62000 | – | – |
| Active | Active | 4 | > 72 | Not Active | Not Active | Not Active | Not Active | Not Active | – | COc1cccc2c1nc(C)n2-c1ccc(C(=O)NC2CC2)s1 | 162 | – | 49 | 109 | – | Not Active | – |
| Active | Active | 7 | 43 | – | – | – | – | – | 100 | Cc1nc2cc(OC(F)(F)F)ccc2n1-c1ccc(C(=O)NC2CC2)s1 | 22 | – | 7 | 9 | – | – | < 2800 |
